{"source": "paper PMC10463567", "about": "(Journal of medicinal chemistry, 2023)", "key": {"Vero cells": {"system": "Vero cells", "experiment": "Cytotoxicity to Vero cells in the anti-ZIKV screen", "type": "cell-based, monkey", "settings": "10 μM screen; in Table 2 printed in the % inhibition at 10 μM column", "outline": "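Cytopathic effect and cell death were scored by microscope, with MTT to quantitate viable cells. Compounds giving CPE-like phenotype or cell death at 10 μM were flagged as cytotoxic.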"}, "[1]": {"system": "ZIKV (FLR strain, Colombia, 2015)", "experiment": "Anti-ZIKV", "type": "cell-based, Zika virus", "settings": "Vero cells; for % inhibition of ZIKV at 10 μM: ZIKV FLV (FLR) strain, viral titer vs untreated"}, "ZIKV RNA": {"system": "ZIKV RNA", "experiment": "Quantitative RT-PCR of ZIKV RNA copies in supernatant of infected Vero cells", "type": "cell-based, Zika virus", "outline": "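Viral RNA was extracted with TRIzol from 50 μL of culture supernatant. One-step TaqMan RT-qPCR used ZIKV-specific primers and probe amplifying envelope gene region 3. ZIKV RNA was expressed as copies/mL, calculated from a standard curve.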"}, "[2]": {"system": "Zika virus NS5, NS3 and capsid proteins", "experiment": "Western blot of viral NS5, NS3 and capsid proteins in ZIKV-infected Vero cells", "type": "cell-based", "settings": "48h"}, "ZIKV (FLV strain)": {"system": "ZIKV (FLV strain)", "experiment": "Time-of-addition", "type": "cell-based, Zika virus", "settings": "1 μM, added together with virus, Vero cells"}, "ZIKV": {"system": "ZIKV", "experiment": "Anti-ZIKV activity in Vero cells with added glutathione", "type": "cell-based, Zika virus", "settings": "1 mM GSH in culture media", "outline": "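ZIKV (FLR strain) infected Vero cells were given test compound in culture medium supplemented with 1 mM glutathione, a nucleophilic thiol, to test whether the compound acts by covalent reaction. Anti-ZIKV activity was read in the cell-based antiviral assay.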"}}, "note": "Several values for one entry are separate records, joined by “and”; a condition that tells them apart may be missing. Equal values may be shown once. Entries after “also recorded” stand apart in the source; their conditions may differ. Where a name gives a salt, the structure may show the parent alone."}
{"compound": "COc1cccc(/C=C/c2nc3ccc(N4CCN(C)CC4)cc3c(=O)n2-c2cccc(C(C)(C)C)c2)n1", "note": "[Compound 26, 6-(4-Methylpiperazin-1-yl)-3-(3-tert-butylphenyl)-2-[2-(6-methoxyl-2-pyridinyl)ethenyl]-4(3H)-quinazolinone]", "values": [{"measurement": "Cytotoxicity to Vero cells", "setting": "Vero cells", "result": "Cytotoxic"}]}
{"compound": "COc1cccc(/C=C/c2nc3ccc(N4CCNCC4)cc3c(=O)n2-c2cccc(C(C)(C)C)c2)n1", "note": "[Compound 25, 6-(Piperazin-1-yl)-3-(3-tert-butylphenyl)-2-[2-(6-methoxyl-2-pyridinyl)ethenyl]-4(3H)-quinazolinone hydrochloride]", "values": [{"measurement": "Cytotoxicity to Vero cells", "setting": "Vero cells", "result": "significant cytotoxicity; also recorded: Cytotoxic"}]}
{"compound": "COc1cccc(/C=C/c2nc3ccc(Cl)cc3c(=O)n2-c2cccc(C(C)(C)C)c2)n1", "note": "[Compound 20, 6-Chloro-3-(3-tert-butylphenyl)-2-[2-(6-methoxyl-2-pyridinyl)ethenyl]-4(3H)-quinazolinone]", "values": [{"measurement": "% inhibition of ZIKV at 10 μM", "setting": "[1]; 10 μM", "result": "inactive"}]}
{"compound": "COc1cccc(/C=C/c2nc3ccc(N4CCCCC4)cc3c(=O)n2-c2cccc(C(C)(C)C)c2)n1", "note": "[Compound 22, 6-(Piperidin-1-yl)-3-(3-tert-butylphenyl)-2-[2-(6-methoxyl-2-pyridinyl)ethenyl]-4(3H)-quinazolinone]", "values": [{"measurement": "ZIKV RNA copies in the supernatant", "setting": "ZIKV RNA", "result": "dose-dependently reduce"}]}
{"compound": "3-(3-tert-Butylphenyl)-2-[2-(3-methoxyl-2-pyridinyl)ethenyl]-4(3H)-quinazolinone [Compound 11]", "values": [{"measurement": "% inhibition of ZIKV at 10 μM", "setting": "[1]; 10 μM", "result": 0, "unit": "%"}]}
{"compound": "COc1cccc(/C=C/c2nc3ccc(N4CCC(N5CCOCC5)CC4)cc3c(=O)n2-c2cccc(C(C)(C)C)c2)n1", "note": "[Compound 28, 6-(4-Morpholinopiperidin-1-yl)-3-(3-tert-butylphenyl)-2-[2-(6-methoxyl-2-pyridinyl)ethenyl]-4(3H)-quinazolinone]", "values": [{"measurement": "Cytotoxicity to Vero cells", "setting": "Vero cells", "result": "without cytotoxicity"}]}
{"compound": "6-(Piperidin-1-yl)-3-(3-tert-butylphenyl)-2-(2,6-dimethoxystyryl)-4(3H)-quinazolinone [Compound 39]", "values": [{"measurement": "% inhibition of ZIKV at 10 μM", "setting": "[1]; 10 μM", "result": 96.8, "unit": "%"}]}
{"compound": "COc1cccc(CCc2nc3ccc(N4CCOCC4)cc3c(=O)n2-c2cccc(C(C)(C)C)c2)n1", "note": "[Compound 54, 6-Morpholino-3-(3-tert-butylphenyl)-2-[2-(6-methoxypyridin-2-yl)ethyl]-4(3H)-quinazolinone]", "values": [{"measurement": "% inhibition of ZIKV at 10 μM", "setting": "[1]; 10 μM", "result": "inactive"}]}
{"compound": "CC(C)(C)c1cccc(-n2c(/C=C/c3ccccc3)nc3ccccc3c2=O)c1", "note": "[Compound 15, 3-(3-tert-Butylphenyl)-2-(2-phenylethenyl)-4(3H)-quinazolinone]", "values": [{"measurement": "% inhibition of ZIKV at 10 μM", "setting": "[1]; 10 μM", "result": "inactive"}]}
{"compound": "CC(C)(C)c1cccc(-n2c(/C=C/c3ccc(C(F)(F)F)cc3)nc3ccc(N4CCCCC4)cc3c2=O)c1", "note": "[Compound 36]", "values": [{"measurement": "% inhibition of ZIKV at 10 μM", "setting": "[1]; 10 μM, 10 µM", "result": 90, "unit": "%"}]}
{"compound": "COc1cccc(/C=C/c2nc3ccc(N4CCOCC4)cc3c(=O)n2-c2cccc(C(C)(C)C)c2)n1", "note": "[Compound 27, 6-Morpholino-3-(3-tert-butylphenyl)-2-[2-(6-methoxyl-2-pyridinyl)ethenyl]-4(3H)-quinazolinone]", "values": [{"measurement": "cellular levels of viral NS5, NS3 and capsid proteins", "setting": "[2]", "result": "significantly reduce"}, {"measurement": "viral titer reduction, 2h-pretreatment", "setting": "ZIKV (FLV strain)", "result": "≥ 90", "unit": "%"}, {"measurement": "anti-ZIKV activity in the presence of GSH", "setting": "ZIKV", "result": "not affected"}, {"measurement": "ZIKV RNA copies in the supernatant", "setting": "ZIKV RNA", "result": "dose-dependently reduce"}, {"measurement": "Cytotoxicity to Vero cells", "setting": "Vero cells", "result": "without cytotoxicity"}, {"measurement": "fold more potent antiviral activity than compound 22", "setting": "[1]; ZIKV-FLR, EC50 comparison", "result": "~ 4 ×"}]}
{"compound": "COc1cccc(CCc2nc3ccc(N4CCCCC4)cc3c(=O)n2-c2cccc(C(C)(C)C)c2)n1", "note": "[Compound 53, 6-(Piperidin-1-yl)-3-(3-tert-butylphenyl)-2-[2-(6-methoxypyridin-2-yl)ethyl]-4(3H)-quinazolinone]", "values": [{"measurement": "% inhibition of ZIKV at 10 μM", "setting": "[1]; 10 μM", "result": "inactive"}]}
{"compound": "COc1cccc(-c2ccc3nc(/C=C/c4cccc(OC)n4)n(-c4cccc(C(C)(C)C)c4)c(=O)c3c2)c1", "note": "[Compound 30, 6-(3-Methoxyphenyl)-3-(3-tert-butylphenyl)-2-[2-(6-methoxypyridin-2-yl)vinyl]-4(3H)-quinazolinone]", "values": [{"measurement": "% inhibition of ZIKV at 10 μM", "setting": "[1]; 10 μM", "result": "inactive"}]}
{"compound": "3-(3-tert-Butylphenyl)-2-[2-(4-trifluoromethyl-3-pyridinyl)ethenyl]-4(3H)-quinazolinone [Compound 3]", "values": [{"measurement": "% inhibition of ZIKV at 10 μM", "setting": "[1]; 10 μM", "result": 90.0, "unit": "%"}]}
{"compound": "3-(3-tert-Butylphenyl)-2-[2-(1-naphthyl)ethenyl]-4(3H)-quinazolinone [Compound 19]", "values": [{"measurement": "% inhibition of ZIKV at 10 μM", "setting": "[1]; 10 μM, 10 µM", "result": "68% and 68.4%"}]}
{"compound": "CCN(CC)c1ccc2nc(/C=C/c3cccc(OC)n3)n(-c3cccc(C(C)(C)C)c3)c(=O)c2c1", "note": "[Compound 1, 6-Diethylamino-3-(3-tert-butylphenyl)-2-[2-(6-methoxyl-2-pyridinyl)ethenyl]-4(3H)-quinazolinone]", "values": [{"measurement": "fold activity enhancement to inhibit ZIKV replication compared to unsubstituted compound 11", "setting": "[1]; 10 μM", "result": "≥ 1,000 fold"}]}
{"compound": "CC(C)(C)c1cccc(-n2c(/C=C/c3cccnc3)nc3ccccc3c2=O)c1", "note": "[Compound 12, 3-(3-tert-Butylphenyl)-2-[2-(3-pyridinyl)ethenyl]-4(3H)-quinazolinone]", "values": [{"measurement": "% inhibition of ZIKV at 10 μM", "setting": "[1]; 10 μM", "result": "inactive"}]}
{"compound": "6-(4-Methylpiperazin-1-yl)-3-(3-tert-butylphenyl)-2-(2,6-dimethoxystyryl)-4(3H)-quinazolinone [Compound 40]", "values": [{"measurement": "Cytotoxicity to Vero cells", "setting": "Vero cells", "result": "Cytotoxic"}]}
{"compound": "COc1ccc2nc(/C=C/c3cccc(OC)n3)n(-c3cccc(C(C)(C)C)c3)c(=O)c2c1", "note": "[Compound 21, 6-Methoxy-3-(3-tert-butylphenyl)-2-[2-(6-methoxyl-2-pyridinyl)ethenyl]-4(3H)-quinazolinone]", "values": [{"measurement": "% inhibition of ZIKV at 10 μM", "setting": "[1]; 10 μM", "result": "inactive"}]}
{"compound": "COc1cccc(/C=C/c2nc3ccc(-c4ccncc4)cc3c(=O)n2-c2cccc(C(C)(C)C)c2)n1", "note": "[Compound 29, 6-(Pyridin-4-yl)-3-(3-tert-butylphenyl)-2-[2-(6-methoxypyridin-2-yl)vinyl]-4(3H)-quinazolinone dihydrochloride]", "values": [{"measurement": "% inhibition of ZIKV at 10 μM", "setting": "[1]; 10 μM", "result": "inactive"}]}
